Experimental data reported in ChEMBL document CHEMBL4190362, “Synthesis, biological evaluation and quantitative structure-active relationships of 1,3-thiazolidin-4-one derivatives. A promising chemical scaffold endowed with high antifungal potency and low cytotoxicity” (Eur J Med Chem, 2017).

How the values were obtained:
[1] = test system: Staphylococcus aureus; test: Antibacterial activity against Staphylococcus aureus assessed as inhibition of microbial growth incubated for 18 to 22 hrs by broth microdilution method; assay type: functional
How it was run: (§1)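 Broth microdilution in Mueller-Hinton II broth following NCCLS recommendations; compounds dissolved in DMSO.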

[2] = test system: Candida parapsilosis; test: Antifungal activity against Candida parapsilosis clinical isolates assessed as inhibition of microbial growth incubated for 24 hrs by broth microdilution method; assay type: functional; settings: Lodderomyces parapsilosis
How it was run: (§2)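 Twenty-two clinical Candida isolates (8 C. albicans, 4 C. glabrata, 3 C. tropicalis, 3 C. krusei, 2 C. parapsilosis, 2 C. sake) were identified by colony morphology and biochemistry and subcultured at 35 °C for purity. Compounds were dissolved in DMSO and tested by broth microdilution in Sabouraud dextrose broth per NCCLS/CLSI/EUCAST guidance. Values are geometric mean MIC per species (µg/mL).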

[3] = test system: Pichia kudriavzevii; test: Antifungal activity against Candida krusei clinical isolates assessed as inhibition of microbial growth incubated for 24 hrs by broth microdilution method; assay type: functional; how it was run: as §2
[4] = test system: [Candida] sake; test: Antifungal activity against Candida sake clinical isolates assessed as inhibition of microbial growth incubated for 24 hrs by broth microdilution method; assay type: functional; settings: Fermentozyma sake; how it was run: as §2
[5] = test system: Enterobacter; test: Antibacterial activity against Enterobacter spp. assessed as inhibition of microbial growth incubated for 18 to 22 hrs by broth microdilution method; assay type: functional; how it was run: as §1
[6] = test system: Enterococcus faecalis; test: Antibacterial activity against Streptococcus faecalis assessed as inhibition of microbial growth incubated for 18 to 22 hrs by broth microdilution method; assay type: functional; how it was run: as §1
[7] = test system: Candida tropicalis; test: Antifungal activity against Candida tropicalis clinical isolates assessed as inhibition of microbial growth incubated for 24 hrs by broth microdilution method; assay type: functional; how it was run: as §2
[8] = test system: Candida albicans; test: Antifungal activity against Candida albicans clinical isolates assessed as inhibition of microbial growth incubated for 24 hrs by broth microdilution method; assay type: functional; how it was run: as §2
[9] = test system: Nakaseomyces glabratus; test: Antifungal activity against Candida glabrata clinical isolates assessed as inhibition of microbial growth incubated for 24 hrs by broth microdilution method; assay type: functional; how it was run: as §2
[10] = test system: Klebsiella oxytoca; test: Antibacterial activity against Klebsiella oxytoca assessed as inhibition of microbial growth incubated for 18 to 22 hrs by broth microdilution method; assay type: functional; how it was run: as §1
[11] = test system: Streptococcus alpha-hemolyticus (Streptococcus sp.); test: Antibacterial activity against Streptococcus Streptococcus alpha hemolyticus assessed as inhibition of microbial growth incubated for 18 to 22 hrs by broth microdilution method
[12] = test system: Staphylococcus warneri; test: Antibacterial activity against Staphylococcus warneri assessed as inhibition of microbial growth incubated for 18 to 22 hrs by broth microdilution method; assay type: functional; how it was run: as §1
[13] = test system: Escherichia coli; test: Antibacterial activity against Escherichia coli assessed as inhibition of microbial growth incubated for 18 to 22 hrs by broth microdilution method; assay type: functional; how it was run: as §1
[14] = test system: Proteus mirabilis; test: Antibacterial activity against Proteus mirabilis assessed as inhibition of microbial growth incubated for 18 to 22 hrs by broth microdilution method; assay type: functional; how it was run: as §1

| Structure (SMILES) | MIC [1] [µg/mL] | MIC [2] [µg/mL] | MIC [3] [µg/mL] | MIC [4] [µg/mL] | MIC [5] [µg/mL] | MIC [6] [µg/mL] | MIC [7] [µg/mL] | MIC [8] [µg/mL] | MIC [9] [µg/mL] | MIC [10] [µg/mL] | MIC [12] [µg/mL] | MIC [13] [µg/mL] | MIC [14] [µg/mL] | MIC [11] [µg/mL] |
| --- | --- | --- | --- | --- | --- | --- | --- | --- | --- | --- | --- | --- | --- | --- |
| CC1CCC(=N/N=C2\NC(=O)CS2)CC1 (stereo not given) | ≥ 256 | 16 | 16 | 16 | ≥ 256 | ≥ 256 | 16 | 16 | 16 | ≥ 256 | ≥ 256 | ≥ 256 | ≥ 256 | ≥ 256 |
| CC(C)(C)C1CCCC/C1=N/N=C1\NC(=O)CS1 (stereo not given) | ≥ 256 | 2 | 2 | 2 | ≥ 256 | ≥ 256 | 8 | 8 | 8 | ≥ 256 | ≥ 256 | ≥ 256 | ≥ 256 | ≥ 256 |
| C/C(=N/N=C1\NC(=O)CS1)C1CCCCC1 | ≥ 256 | 16 | 16 | 16 | ≥ 256 | ≥ 256 | 16 | 8 | 8 | ≥ 256 | ≥ 256 | ≥ 256 | ≥ 256 | ≥ 256 |
| CCC/C(CC)=N\N=C1/NC(=O)CS1 | ≥ 256 | 4 | 2 | 2 | ≥ 256 | ≥ 256 | 16 | 2 | 2 | ≥ 256 | ≥ 256 | ≥ 256 | ≥ 256 | ≥ 256 |
| CC1(C)CCC/C(=N/N=C2\NC(=O)CS2)C1 | ≥ 256 | 128 | 2 | 2 | ≥ 256 | ≥ 256 | 32 | 2 | 2 | ≥ 256 | ≥ 256 | ≥ 256 | ≥ 256 | ≥ 256 |
| C/C(=N/N=C1\NC(=O)CS1)C1CC1 | ≥ 256 | 4 | 2 | 2 | ≥ 256 | ≥ 256 | 32 | 2 | 2 | ≥ 256 | ≥ 256 | ≥ 256 | ≥ 256 | ≥ 256 |
| CCCC/C(C)=N\N=C1/NC(=O)CS1 | ≥ 256 | 4 | 2 | 2 | ≥ 256 | ≥ 256 | 32 | 2 | 2 | ≥ 256 | ≥ 256 | ≥ 256 | ≥ 256 | ≥ 256 |
| O=C1CSC(NN=C2CCCCCC2)=N1 | ≥ 256 | 8 | 8 | 8 | ≥ 256 | ≥ 256 | 8 | 8 | 8 | ≥ 256 | ≥ 256 | ≥ 256 | ≥ 256 | ≥ 256 |
| O=C1CSC(NN=C2CCCCC2)=N1 | ≥ 256 | 256 | 256 | 256 | ≥ 256 | ≥ 256 | 64 | 64 | 64 | ≥ 256 | ≥ 256 | ≥ 256 | ≥ 256 | ≥ 256 |
| O=C1CSC(NN=C2CCCCCCC2)=N1 | ≥ 256 | 32 | 32 | 32 | ≥ 256 | ≥ 256 | 8 | 8 | 8 | ≥ 256 | ≥ 256 | ≥ 256 | ≥ 256 | ≥ 256 |

Second part, led by results:

| MIC [1] [µg/mL] | MIC [2] [µg/mL] | MIC [3] [µg/mL] | MIC [4] [µg/mL] | MIC [5] [µg/mL] | MIC [6] [µg/mL] | MIC [7] [µg/mL] | MIC [8] [µg/mL] | MIC [9] [µg/mL] | MIC [10] [µg/mL] | MIC [12] [µg/mL] | MIC [13] [µg/mL] | MIC [14] [µg/mL] | Structure (SMILES) | MIC [11] [µg/mL] |
| --- | --- | --- | --- | --- | --- | --- | --- | --- | --- | --- | --- | --- | --- | --- |
| ≥ 256 | 2 | 2 | 4 | ≥ 256 | ≥ 256 | 8 | 2 | 2 | ≥ 256 | ≥ 256 | ≥ 256 | ≥ 256 | CC(C)=C/C(C)=N\N=C1/NC(=O)CS1 | ≥ 256 |
| ≥ 256 | 2 | 2 | 4 | ≥ 256 | ≥ 256 | 2 | 2 | 2 | ≥ 256 | ≥ 256 | ≥ 256 | ≥ 256 | C=CCC/C(C)=N\N=C1/NC(=O)CS1 | ≥ 256 |
| ≥ 256 | 2 | 2 | 2 | ≥ 256 | ≥ 256 | 2 | 2 | 2 | ≥ 256 | ≥ 256 | ≥ 256 | ≥ 256 | C/C(CC(C)C)=N/N=C1\NC(=O)CS1 | ≥ 256 |
| ≥ 256 | 16 | 16 | 16 | ≥ 256 | ≥ 256 | 2 | 2 | 2 | ≥ 256 | ≥ 256 | ≥ 256 | ≥ 256 | CCCCCC/C(C)=N\N=C1/NC(=O)CS1 | ≥ 256 |
| ≥ 256 | 2 | 2 | 2 | ≥ 256 | ≥ 256 | 8 | 8 | 8 | ≥ 256 | ≥ 256 | ≥ 256 | ≥ 256 | CC1CCC/C(=N/N=C2\NC(=O)CS2)C1 (stereo not given) | ≥ 256 |
